13 compounds from ChEMBL document CHEMBL1125265, “FTIR spectral study of intramolecular hydrogen bonding in thromboxane A2 receptor antagonist S-145 and related compounds. 3. Conformation and activity of S-145 analogues” (J Med Chem, 1991) can be followed below.

The species named for one test is Rattus norvegicus. In words: In vitro inhibitory concentration measured against collagen ([…]) induced aggregation of washed platelets (WP) in rat. It counts as functional. In a few lines: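 Rat washed platelets; aggregation triggered with collagen at 4 µg/mL; inhibitory concentration reported as IC50, following a procedure from earlier work.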
Usually IC50 stands for the point on the concentration scale where inhibition reaches its midpoint. On to `O=C(O)CCCCCNS(=O)(=O)c1ccccc1`, for which the IC50 is over 14500 nM.

In turn, `O=C(O)CCCCCCCCCCNS(=O)(=O)c1ccccc1` returned a concentration for half-maximal inhibition (IC50) of 4350 nM.

`O=C(O)CCCCCCCCNS(=O)(=O)c1ccccc1` showed an IC50 of 410 nM.

Take `O=C(O)CCCCCCNS(=O)(=O)c1ccccc1`: half-maximal inhibition (IC50) required 11600 nM.

As for `O=C(O)CCCCNS(=O)(=O)c1ccccc1`, the IC50 was over 14500 nM.

In turn, `O=C(O)CCC/C=C\C[C@@H]1C(NS(=O)(=O)c2ccccc2)C2CC[C@@H]1C2` (some centres not stated) displayed an IC50 of 2.9 nM.

`O=C(O)CCCNS(=O)(=O)c1ccccc1`: the IC50 is over 14500 nM.

Compound `O=C(O)CCCCCCCCCCCNS(=O)(=O)c1ccccc1` registered an IC50 of 3480 nM.

In turn, `O=C(O)CCC/C=C\CCCNS(=O)(=O)c1ccccc1` registered an IC50 of 41 nM. Compared with the last compound, the IC50 is about 85-fold lower.

Regarding `O=C(O)CCCCCCCNS(=O)(=O)c1ccccc1`, the IC50 came out at 290 nM. Compared with the last compound, the IC50 is about 7.1-fold higher.

The species entered for a further test is Rattus norvegicus. The test can be described thus: In vitro inhibitory concentration measured against U-46,619 (30 nM) induced contraction for rat aorta. It counts as functional.
With `O=C(O)CCCCCNS(=O)(=O)c1ccccc1`, the IC50 was over 140000 nM.

`O=C(O)CCCCCCCCCCNS(=O)(=O)c1ccccc1` came in with an IC50 of 4600 nM.

Take `O=C(O)CCCCCCCCNS(=O)(=O)c1ccccc1`: the IC50 was 1600 nM. Compared with the last compound, the IC50 is about 2.9-fold lower.

`O=C(O)CCCCCCNS(=O)(=O)c1ccccc1` gave an IC50 of 55300 nM.

Compound `O=C(O)CCCCNS(=O)(=O)c1ccccc1` had an IC50 of over 140000 nM.

The compound `O=C(O)CCC/C=C\C[C@@H]1C(NS(=O)(=O)c2ccccc2)C2CC[C@@H]1C2` (some centres not stated) had an IC50 of 1.4 nM.

`O=C(O)CCCNS(=O)(=O)c1ccccc1` had an IC50 of over 140000 nM.

`O=C(O)CCCCCCCCCCCNS(=O)(=O)c1ccccc1` returned an IC50 of 6400 nM.

`O=C(O)CCCCCCCNS(=O)(=O)c1ccccc1` returned an IC50 of 2800 nM.

A further test is filed under the species Oryctolagus cuniculus. In words: In vitro inhibitory concentration measured against U-46,619 (1 uM) induced aggregation of washed platelets (WP) in rabbit. It counts as functional.
As to `O=C(O)CCCCCCCCCCNS(=O)(=O)c1ccccc1`, inhibition was half-maximal at 10000 nM (IC50).

The compound `O=C(O)CCCCCCCCNS(=O)(=O)c1ccccc1` yielded an IC50 of 400 nM.

On to `O=C(O)CCCCCCNS(=O)(=O)c1ccccc1`, for which the IC50 was over 10000 nM.

`O=C(O)CCC/C=C\C[C@@H]1C(NS(=O)(=O)c2ccccc2)C2CC[C@@H]1C2` (some centres not stated) came in with an IC50 of 6 nM.

For the compound `O=C(O)CCCCCCCCCCCNS(=O)(=O)c1ccccc1`, the IC50 was over 10000 nM.

As for `O=C(O)CCC/C=C\CCCNS(=O)(=O)c1ccccc1`, the IC50 stood at 48 nM.

Take `O=C(O)CCCCCCCNS(=O)(=O)c1ccccc1`: half-maximal inhibition (IC50) was put at 700 nM.

`O=C(O)COc1ccc(CCNS(=O)(=O)c2ccccc2)cc1` [SULOTROBAN]: half-maximal inhibition (IC50) required 300 nM.

For another test, the species on record is Oryctolagus cuniculus. The test can be described thus: In vitro inhibitory concentration measured against U-46,619 (1 uM) induced aggregation of washed platelets (WP) in rabbit; N-Negative. It counts as functional.
In the case of `CCCCCCC(O)CCCCCCCCCCC(=O)O` (configuration not stated), the IC50 entry was “Negative”.

For `O=C(O)CCCCCNS(=O)(=O)c1ccccc1`, the IC50 result is “Negative”.

Regarding `O=C(O)CCCCCCCCCCCO`, the half-maximal inhibitory concentration (IC50) entry is on record as “Negative”.

Turning to `O=C(O)CCCCNS(=O)(=O)c1ccccc1`, the IC50 entry is recorded as “Negative”.

Regarding `O=C(O)CCCNS(=O)(=O)c1ccccc1`, the IC50 result is “Negative”.
